IC50 and Activity data for twelve molecules are collected here from ChEMBL document CHEMBL1649338, “Synthesis of lakshminine and antiproliferative testing of related oxoisoaporphines” (J Nat Prod, 2010).

Data set [1] can be described thus: (§1) Antiproliferative activity against human HTB-1 cells by MTT assay. The data set is classed as functional, cell-based. The procedure, abridged:
(§2)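 Cells were grown in medium with 10% heat-inactivated FBS, penicillin G and streptomycin, and were plated in 96-well plates. One day after seeding, they were exposed for 72 h to 0–100 µM compound (DMSO stock diluted in complete medium, final DMSO 1%). Viability was read by MTT reduction. IC50 values came from fitting the dose-response curves to a sigmoidal model.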
Background: Tetrazolium assays rely on reduction of a dye to a coloured formazan, in cell work by metabolically active cells.

The subject of a further data set is AGS. Kind of data set: Antiproliferative activity against human AGS cells by MTT assay. The data set is classed as functional, cell-based. The procedure, abridged: as §2
Data set [2] in a line: (§3) Antiproliferative activity against human HTB-58 cells by MTT assay. The data set is classed as functional, cell-based. The procedure, abridged: as §2
A further data set concerns J82. Kind of data set: Antiproliferative activity against human J82 cells by MTT assay. The class given is functional, cell-based. The method, boiled down:
as §2

In a further data set the test system is SK-MES-1. Nature of the data set: Antiproliferative activity against human SKMES1 cells by MTT assay. The data set is classed as functional, cell-based. The procedure, abridged:
as §2

Data set [3] in a line: Antiproliferative activity against human CRL1739 cells by MTT assay. The data set is classed as functional, cell-based. The method, boiled down: as §2
In another data set the test system is HTB-1. Described as §1. The data set is classed as functional, cell-based. The procedure, abridged:
as §2

For a further data set, the system named is HTB-58. The description is as §3. The data set is classed as functional, cell-based. The procedure, abridged: as §2
A further data set concerns MRC5. Kind of data set: Antiproliferative activity against human MRC5 cells by MTT assay. The data set is classed as cell-based. The procedure, abridged: as §2
A short description of data set [4]: Antiproliferative activity against human CCL171 cells by MTT assay. The data set is classed as cell-based. The method, boiled down:
as §2

Calls of active or inactive are those of the source. No cut-off for these calls is given here.

As usually defined, the IC50 is the point on the concentration scale where inhibition reaches its midpoint. Take `COc1cc2c3c(nccc3c1N)-c1ccccc1C2=O`: the IC50 (in data set [1]; in the data set on AGS; in data set [2]; in the data set with J82; in the data set on SK-MES-1; in [3]) was more than 2.09 µM each time.

On to `COc1ccc2c(c1)C(=O)c1c(NCCc3ccc(O)cc3)c(OC)cc3ccnc-2c13` [DAURIOXOISOPORPHINE A], for which the half-inhibitory concentration (IC50) (in [1]; in the data set with AGS; in data set [2]; in the data set with J82; with SK-MES-1; in data set [3]) was more than 3 µM each time.

For `CNc1c(OC)cc2ccnc3c2c1C(=O)c1cc(OC)ccc1-3` [DAURIOXOISOAPORPHINE C], the concentration for half-maximal inhibition (IC50) (in data set [1]; in the data set on AGS; in data set [2]; with J82; in the data set with SK-MES-1; in data set [3]) was more than 2.09 µM each time.

With `COc1ccc2c(c1)C(=O)c1c(NCCc3ccc(O)cc3)c(OC)c(OC)c3ccnc-2c13` [TYRAMINOPORPINE], the IC50 (in [1]; in the data set with AGS; in [2]; with J82; with SK-MES-1; in data set [3]) was more than 2.09 µM in each case.

For the molecule `COc1cc2c3c(c1)C(=O)c1ccccc1C3=NCC2`, the IC50 (in data set [1]; in the data set with AGS; in data set [2]; in the data set with J82; with SK-MES-1; in data set [3]) was more than 2.09 µM in each case.

On to `COc1cc2ccnc3c2c(c1[N+](=O)[O-])C(=O)c1ccccc1-3`, for which the IC50 (in data set [1]; in the data set on AGS; in [2]; in the data set on J82; in the data set with SK-MES-1; in [3]) was more than 2.09 µM throughout.

`COc1cc2c3c(c1[N+](=O)[O-])C(=O)c1ccccc1C3=NCC2`: the IC50 (in data set [1]; in the data set on AGS; in data set [2]; in the data set with J82; in the data set with SK-MES-1; in [3]) was more than 2.09 µM in each case.

Consider `COc1cc2c3c(c1[N+](=O)[O-])CCN=C3c1ccccc1C2=O`, for which the IC50 (in data set [1]; in the data set on AGS; in [2]; with J82; with SK-MES-1; in data set [3]) was more than 2.09 µM each time.

With `COc1cc2c3c(nccc3c1)-c1ccccc1C2=O`, the IC50 (in data set [1]; in the data set on AGS; in [2]; in the data set with J82; in the data set on SK-MES-1; in data set [3]) was more than 2.09 µM each time.

Turning to `COc1cc2c3c(nccc3c1[N+](=O)[O-])-c1ccccc1C2=O`, the result with HTB-1, in the data set with HTB-58, in the data set on J82 and in the data set with SK-MES-1 was inactive. Besides, the IC50 (in the data set on AGS; in data set [3]) was 4.5 µM throughout. In addition, the Activity result (in the data set on MRC5; in data set [4]) was “Non-toxic” in each case.

For the molecule `COc1cc2ccnc3c2c(c1N)C(=O)c1ccccc1-3` [LAKSHMININE], the IC50 (in data set [1]; in the data set with AGS; in data set [2]; with J82; in the data set with SK-MES-1; in data set [3]) was more than 2.09 µM in each case.

As to `COc1ccc2c(c1)C(=O)c1c(N)c(OC)c(OC)c3ccnc-2c13` [DAURIOXOISOPORPHINE B], the IC50 (in [1]; with AGS; in data set [2]; in the data set on J82; with SK-MES-1; in data set [3]) was more than 3 µM in each case.
